Laboratory results as given in PMC6522656 (Heliyon, 2019).

How the values were obtained:
DU-145 cells = experiment: MTT cytotoxicity assay, DU-145; type: cell-based; conditions: Homo sapiens, DU-145, 72 h, read-out: IC50 DU-145 Prostate
In short: (§1)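 Cells grown as monolayers in DMEM with 4.5 g glucose, 10% FBS and 1% penicillin/streptomycin. Seeded cells exposed for 72 h to several concentrations of test compound (0.1–100 μM), then given MTT for 4 h. Formazan dissolved in DMSO; absorbance read at 570 nm. IC50 taken as the mean of three independent experiments in triplicate; 100 μM cut-off.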

HT-29 cancer cells = experiment: MTT cytotoxicity assay, HT-29; type: cell-based; conditions: Homo sapiens, HT-29, 72 h, read-out: IC50 HT-29 Colon
In short: as §1

HEK293/pcDNA3.1 = experiment: MTT cytotoxicity assay, HEK293/pcDNA3.1; type: cell-based, human; conditions: for IC50: Homo sapiens, HEK293, 72 h, read-out: IC50 HEK293/pcDNA.3.1 Normal; for significant cytotoxicity in human embryonic kidney cells: at a concentration of less than 50 μM
In short: as §1

HCT-116 = experiment: MTT cytotoxicity assay, HCT-116; type: cell-based; conditions: Homo sapiens, HCT-116, 72 h, read-out: IC50 HCT-116 Colon
In short: as §1

[1] = tested on: mouse fibroblast (NIH/3T3); experiment: MTT cytotoxicity assay, NIH/3T3; type: cell-based; conditions: NIH3T3, 72 h, read-out: IC50 3T3 Normal
In short: as §1

A2780 cells [2] = experiment: Nuclear condensation-based apoptosis assay; type: cell-based; conditions: 5, 10, or 20 μM at 24 and 48 h
A2780 cells [3] = experiment: Colony formation assay; type: cell-based; conditions: 10 or 20 μM, incubated 24 hrs, colonies over 2 weeks
In short: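 A2780 cells exposed to vehicle (0 μM) or test compound (10 or 20 μM) for 24 h, then reseeded at very low density in six-well plates and grown 2 weeks. Colonies fixed, stained and counted under a microscope; colony formation rate calculated. Repeated independently in triplicate.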

A2780 cells [4] = experiment: Annexin V based apoptosis assay; type: cell-based; conditions: 24 h; for Q1 (flow cytometry quadrant): control Q1 94.1%; for Q2 (flow cytometry quadrant, apoptosis): control Q2 5.87 %

Structure (SMILES) | IC50 (DU-145 cells) | IC50 (HT-29 cancer cells) | IC50 (HEK293/pcDNA3.1) | IC50 (HCT-116) | IC50 [1] | significant cytotoxicity in human embryonic kidney cells (HEK293/pcDNA3.1) | nuclear morphology of A2780 cells (DAPI staining) (A2780 cells [2]) | colony formation of A2780 cells (A2780 cells [3]) | Q1 (flow cytometry quadrant) (A2780 cells [4]; 10 μM) | Q2 (flow cytometry quadrant, apoptosis) (A2780 cells [4]; 10 μM) | Q1 (flow cytometry quadrant) (A2780 cells [4]; 20 μM) | Q2 (flow cytometry quadrant, apoptosis) (A2780 cells [4]; 20 μM)
O=C1Nc2ccccc2C1=Cc1cc2ccccc2nc1Cl [LM01, 3-((2-chloroquinolin-3-yl)methylene)indolin-2-one] | 77.5 µM | > 100 µM | 64.5 µM | > 100 µM | > 100 µM | – | – | – | – | – | – | –
Cc1ccc2nc(Cl)c(C=C3C(=O)Nc4ccccc43)cc2c1 [LM02, 3-((2-chloro-6-methylquinolin-3-yl)methylene)indolin-2-one] | > 100 µM | > 100 µM | 73.4 µM | 52.1 µM | > 100 µM | – | – | – | – | – | – | –
Cc1cc2cc(C=C3C(=O)Nc4ccccc43)c(Cl)nc2cc1C [LM03, 3-((2-chloro-6,7-dimethylquinolin-3-yl)methylene)indolin-2-one] | > 100 µM | > 100 µM | 97.4 µM | > 100 µM | > 100 µM | – | – | – | – | – | – | –
COc1ccc2nc(Cl)c(C=C3C(=O)Nc4ccccc43)cc2c1 [LM04, 3-((2-chloro-6-methoxyquinolin-3-yl)methylene)indolin-2-one] | 47.2 µM | > 100 µM | 39.9 µM | 60.9 µM | > 100 µM | produced significant cytotoxicity | – | – | – | – | – | –
COc1ccc2cc(C=C3C(=O)Nc4ccccc43)c(Cl)nc2c1 [LM05, 3-((2-chloro-7-methoxyquinolin-3-yl)methylene)indolin-2-one] | > 100 µM | > 100 µM | > 100 µM | 56.2 µM | > 100 µM | – | – | – | – | – | – | –
COc1cc2cc(C=C3C(=O)Nc4ccccc43)c(Cl)nc2cc1OC [LM06, 3-((2-chloro-6,7-dimethoxyquinolin-3-yl)methylene)indolin-2-one] | > 100 µM | > 100 µM | > 100 µM | 75 µM | > 100 µM | – | – | – | – | – | – | –
COc1cccc2cc(C=C3C(=O)Nc4ccccc43)c(Cl)nc12 [LM07, 3-((2-chloro-8-methoxyquinolin-3-yl)methylene)indolin-2-one] | 11 µM | > 100 µM | 80.8 µM | > 100 µM | > 100 µM | – | – | – | – | – | – | –
O=C1Nc2ccccc2C1=Cc1cc2cc(Cl)ccc2nc1Cl [LM08, 3-((2,6-dichloroquinolin-3-yl)methylene)indolin-2-one] | 91.2 µM | > 100 µM | 64.3 µM | 77.8 µM | > 100 µM | – | nuclear condensation | significantly inhibited | 64.8% | 34.6% | 61.5% | 36.9%
O=C1Nc2ccccc2C1=Cc1cc2ccc(Cl)cc2nc1Cl [LM09, 3-((2,7-dichloroquinolin-3-yl)methylene)indolin-2-one] | 54.9 µM | > 100 µM | 63.2 µM | 75.2 µM | > 100 µM | – | – | – | – | – | – | –
O=C1Nc2ccccc2C1=Cc1cc2cc(Br)ccc2nc1Cl [LM10, 3-((6-bromo-2-chloroquinolin-3-yl)methylene)indolin-2-one] | > 100 µM | > 100 µM | 50.5 µM | 41.3 µM | > 100 µM | produced significant cytotoxicity | – | – | – | – | – | –
O=C1Nc2ccccc2C1=Cc1cc2ccc3ccccc3c2nc1Cl [LM11, 3-((2-chlorobenzo[h]quinolin-3-yl)methylene)indolin-2-one] | 95.7 µM | > 100 µM | 75.3 µM | > 100 µM | > 100 µM | – | – | – | – | – | – | –
